Screening data (PubChem)
CAL PDZ FP-1: blocks peptide binding to the human CAL PDZ domain; purified CAL PDZ, TMR-peptide fluorescence polarization, 1 h; 0.92% of 300,000 active; inhibition, % at 24.9 µM; Q9HD26;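 active = mean inhibition of at least 30% with at least half of replicates also reaching 30%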;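 also: 0% = DMSO neutral control and 100% = excess unlabeled competitor peptide PRC23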
CAL PDZ FP-2: human CAL PDZ-peptide interaction inhibition | purified CAL PDZ, TMR-peptide fluorescence polarization, 1 h | inhibition, % at 20 µM | 0.02% of 330,000 active;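 active = highest replicate inhibition of at least 40%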;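 also: plate controls were DMSO neutral control wells for no effect and unlabeled competitor peptide control wells for full effect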
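Control set: unlabelled peptide and DMSO controls / Material: purified CerCALP PDZ construct / Timing: 1 h incubation at room temperature before polarization reading / Doses: 20 µM, one dose / Detection: fluorescence polarization (mP)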
Dyrk1A ADPGlo: Dyrk1A (rat) kinase inhibition. inhibition, % at 12.5 µM. 0.43% of 310,000 active. ADP-Glo luminescence, NFATc1 peptide. Q63470; in the data active = inhibition above about 50%;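 also: plate controls were vehicle with enzyme for no effect and no enzyme for full effect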
ARNT TACC3 PPI: ARNT/TACC3 interaction disruption; Q9Y6A5; AlphaScreen His-ARNT PAS-B/GST-TACC3 binding, luminescence; TACC3 fragment carries E629A point mutation; inhibition, % at 9.99 µM; 0.66% of 390,000 active;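 active = mean inhibition of replicates at least 50% and at least half of replicates each reaching 50%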;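 also: 0% = complete ARNT plus TACC3 wells and 100% = ARNT alone without TACC3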
Active calls of the source: *; ! = a repeat was not active. Hits are enriched below; roughly 1.4% of the tested compounds scored in any of these assays.

How did COc1ccccc1CN1C[C@@H](C)[C@H](OC)CN(C)C(=O)c2ccc(NC(C)=O)cc2OC[C@@H]1C do in these assays?
ARNT TACC3 PPI: -13

How did CC(C)C(=O)Nc1ccc2c(c1)C(=O)N(C)[C@H]1CC[C@@H](CC(=O)Nc3ccccc3)O[C@H]1CO2 do in these assays?
ARNT TACC3 PPI: 14

What do the screens show for `Cc1cc(C)c(S(=O)(=O)Nc2ccc(OCC(=O)O)cc2)c(C)c1`?
CAL PDZ FP-1: 43*; CAL PDZ FP-2: -1; Dyrk1A ADPGlo: -17

Results for COCC(=O)N1CCC(Oc2ccc(C(=O)NCc3cnc(C)cn3)cc2)CC1 ?
CAL PDZ FP-1: 57*; CAL PDZ FP-2: 7; Dyrk1A ADPGlo: 1; ARNT TACC3 PPI: -10

Results for O=C(c1ccc(F)cc1)N1CCCCN2[C@H](C1)[C@H](c1ccc(C#CC3(O)CCCC3)cc1)[C@@H]2CO ?
ARNT TACC3 PPI: -12

What do the screens show for `COc1cc2c(C#N)c(N3CCOCC3)nc(N)c2c(N)n1`?
CAL PDZ FP-1: -6; Dyrk1A ADPGlo: 18; ARNT TACC3 PPI: 69*

What do the screens show for `COc1ccc(C#Cc2cnc3c(c2)C(=O)N([C@@H](C)CO)C[C@H](C)[C@H](CN(C)C(C)=O)O3)cc1`?
ARNT TACC3 PPI: -4

How did O=C(NC(=S)NNC(=O)c1ccccc1O)c1ccc([N+](=O)[O-])cc1 do in these assays?
CAL PDZ FP-1: 3; CAL PDZ FP-2: -1; Dyrk1A ADPGlo: -2; ARNT TACC3 PPI: 36

Results for CCN(CC)c1ccc(CNc2nc3ccccc3n2CCN2CCCCC2)cc1 ?
CAL PDZ FP-1: 43*; CAL PDZ FP-2: 0; Dyrk1A ADPGlo: -1; ARNT TACC3 PPI: 20

Results for CC(C)Cc1nnc(NC(=O)CCC(=O)N2CCN(c3ccc(F)cc3)CC2)s1 ?
CAL PDZ FP-1: 41*; CAL PDZ FP-2: -1; Dyrk1A ADPGlo: 6; ARNT TACC3 PPI: 3

Results for O=C1CS/C(=N/N=C/c2ccccc2)N1c1ccc(O)cc1 ?
CAL PDZ FP-1: 79*; Dyrk1A ADPGlo: 2; ARNT TACC3 PPI: 3

Results for O=C(Cc1n[nH]c(=O)c2ccccc12)OCC(=O)c1ccc(F)cc1 ?
CAL PDZ FP-1: -2; CAL PDZ FP-2: -1; Dyrk1A ADPGlo: 0; ARNT TACC3 PPI: -2

Results for COc1cccc(S(=O)(=O)Nc2ccc3c(c2)OC[C@@H](C)NC[C@H](C)[C@@H](OC)CN(C)C3=O)c1 ?
ARNT TACC3 PPI: 29

What do the screens show for `O=C(CCN1C(=O)/C(=C\c2ccccc2Cl)SC1=S)Nc1cccnc1`?
CAL PDZ FP-1: 66*; CAL PDZ FP-2: -1; Dyrk1A ADPGlo: -4; ARNT TACC3 PPI: -8

How did O=C(COC(=O)c1ccc(Cl)c(S(=O)(=O)NCc2ccccc2)c1)NCC1CCCO1 (configuration not stated) do in these assays?
CAL PDZ FP-1: 44*; CAL PDZ FP-2: 0; Dyrk1A ADPGlo: 3; ARNT TACC3 PPI: -3

How did COc1cccc(C(=O)N2C[C@H]3[C@@H](c4ccccc42)[C@@H](CO)N3C(=O)c2cccc(F)c2)c1 do in these assays?
ARNT TACC3 PPI: -9

What do the screens show for `CCOC(=O)c1ccc(NC(=O)C(=O)NCc2ccccn2)cc1`?
CAL PDZ FP-1: -4; CAL PDZ FP-2: -1; Dyrk1A ADPGlo: 3

What do the screens show for `O=C(CSc1ccc(F)cc1)Nc1nnc(-c2ccco2)o1`?
CAL PDZ FP-1: -1; CAL PDZ FP-2: -2; Dyrk1A ADPGlo: 11; ARNT TACC3 PPI: 49*

What do the screens show for `Nn1c(-c2ccccn2)nnc1-c1ccccn1`?
CAL PDZ FP-1: 1; CAL PDZ FP-2: -3; Dyrk1A ADPGlo: -3; ARNT TACC3 PPI: 79*

How did COc1ccc(NC(=O)CSc2nnc(-c3ccoc3C)n2CCc2ccccc2)cc1 do in these assays?
CAL PDZ FP-1: 103*; Dyrk1A ADPGlo: 4; ARNT TACC3 PPI: 7

Results for COc1cccc(NC(=O)CN(C)CC(=O)Nc2ccc(Br)cc2)c1 ?
CAL PDZ FP-1: 47*; CAL PDZ FP-2: -2; ARNT TACC3 PPI: -16

Results for COc1ccc(NC(=O)N(C)C[C@H]2Oc3c(NS(=O)(=O)c4ccc(Cl)cc4)cccc3C(=O)N([C@H](C)CO)C[C@@H]2C)cc1 ?
ARNT TACC3 PPI: -6

What do the screens show for `COc1ccc(-c2nc3ccccc3o2)cc1OC`?
CAL PDZ FP-1: -4; CAL PDZ FP-2: 44*; Dyrk1A ADPGlo: 0; ARNT TACC3 PPI: -4

How did Cc1ccc(S(=O)(=O)Nc2c(C)n(C)n(-c3ccccc3)c2=O)cc1 do in these assays?
CAL PDZ FP-1: 54*!; CAL PDZ FP-2: 10; Dyrk1A ADPGlo: 4; ARNT TACC3 PPI: 2
